PubChem BioAssay
Records with an inconclusive call do not appear.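 Rule for the calls, unless noted: active = inhibition over a set limit, the all-compound mean plus 3 SD, in both replicate runs; inconclusive = over that limit in just one replicate run; inactive = at or under that limit in both runs.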

Legend:
[1] = OD615 S. cerevisiae growth inhibition, permissive medium, pilot counter-assay, permissive growth control for S. cerevisiae lifespan shortening project (AID 705;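 active = growth inhibition above 25% in both replicates, a cutoff set 3 SD above the mean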); conditions: OD615, 24 h, at 10 µM, stronger effect = higher value
Outline: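 System: engineered DeaD yeast; Medium: permissive raffinose/galactose medium; Compound dosing: 10 µM single dose, 0.25% DMSO; Incubation: 4 h cell pre-growth, 24 h exposure at 30 °C; Technique: OD at 615 nm; Evaluation: growth inhibition from lowered OD615 after 24 h.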

[2] = Restrictive medium S. cerevisiae growth inhibition, OD615, pilot screen of yeast lifespan reduction project, restrictive growth control (AID 706;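 active = growth inhibition above a set limit, 3 SD over mean compound inhibition, in both replicates, cut at about 43% in these data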;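 note: modified DeaD lifespan yeast strain shifted to restrictive glucose medium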); conditions: OD615, 48 h, at 10 µM, stronger effect = higher value
Outline: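 Material: modified S. cerevisiae; buffer or medium: CSMM-D glucose medium; doses: one concentration, 10 µM final, 0.25% DMSO; incubation: 48 h compound exposure at 30 °C; detection: optical density at 615 nm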

[3] = viability gain of MRP-1-high H69AR cells under doxorubicin, pilot screen, MRP-1 activator project, CellTiter-Glo, duplicate (AID 807;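 active = viability increase at or above a cutoff of the median across tested compounds plus 3 SD, cut at about 8.5% in these data, passing the limit was not always enough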;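 note: compound pretreatment 18-22 h then 72 h combined with doxorubicin; 0% = doxorubicin alone and 100% = vehicle without doxorubicin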); conditions: H69AR viability with doxorubicin, CellTiter-Glo luminescence; at 10 µM; stronger effect = higher value
[4] = growth suppression of beta-catenin knockout HCT116, pilot screen, human colon tumor cells (AID 823;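 active = cell viability at or below a set limit in both duplicate runs, the limit being the all-compound median minus 4 SD, cut at about 23% in these data, passing the limit was not always enough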;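 note: 0% = wells killed by 20 µM Hyamine and 100% = untreated DMSO cell wells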); conditions: CellTiter-Glo, 60 h, at 10 µM, stronger effect = lower value
[5] = growth suppression of PTEN-deleted HCT116, pilot screen, cell-based, HCT116 clonal line, CellTiter-Glo (AID 824;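 active = viability at or below 27.92% in each of two runs, the all-compound median minus 4 SD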;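 note: 0% = 20 µM Hyamine control and 100% = vehicle cell control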); conditions: 60 h, at 10 µM, stronger effect = lower value
[6] = inhibitors of the yeast RAM network, pilot screen, dse1pr::URA3 reporter, 5-FOA selection (AID 869);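 note: 0% = DMSO wells with no growth and 100% = 10 µM 1-NA-PP1 with full growth; RAM network block rescues cells from 5-FOA so hits raise OD615 growth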; conditions: S. cerevisiae dse1pr::URA3 5-FOA growth, OD615, 2 d; at 10 µM; stronger effect = higher value; strain carries analog-sensitive mutant Cbk1 kinase
[7] = RAM signaling pathway blockade in yeast – S. cerevisiae, Pdr1DBD-CYC8 efflux-inhibited sensitized strain, primary screen (AID 1298;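 active = RAM network inhibition above 8.4% in each of two replicates, 3 SD over the compound average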;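 note: 0% = DMSO untreated cells without growth and 100% = 10 µM 1-NA-PP1 full growth; higher means more yeast growth rescued from 5-FOA killing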); conditions: S. cerevisiae cbk1-as DSE1-URA3 strain, 5-FOA growth OD615, 2 d; at 50 µM; stronger effect = higher value

Cn1c(=O)[nH]c(=O)c2c1nc(N1CCC(Cc3ccccc3)CC1)n2Cc1ccccc1
inactive: growth inhibition [1] -19.2% | growth inhibition [2] -10.1% | viability increase [3] -6.11% | viability [4] 82.8% | viability [5] 69.5% | inhibition [6] 2.9% | RAM network inhibition [7] 3.08%

COc1ccc(C(C#N)(CCC#N)CCC#N)cc1OC
inactive: growth inhibition [1] -14.5% | growth inhibition [2] -4.89% | viability increase [3] -1.32% | viability [4] 99.7% | viability [5] 105% | inhibition [6] 1.13% | RAM network inhibition [7] 3.89%

Cc1ccc(C2c3c(oc4cc(C)c(C)cc4c3=O)C(=O)N2CCCN2CCOCC2)cc1 (stereo not drawn)
inactive: growth inhibition [1] -5.16% | growth inhibition [2] -18.6% | viability increase [3] -4.87% | viability [4] 83.3% | viability [5] 90% | inhibition [6] 3.33% | RAM network inhibition [7] -0.94%

CC(C)N(Cc1nc(-c2ccccc2)no1)C(=O)COc1ccccc1
inactive: growth inhibition [1] -12% | growth inhibition [2] -11.7% | viability increase [3] -3.65% | viability [4] 88.2% | viability [5] 89.7% | inhibition [6] 1.03% | RAM network inhibition [7] 3.19%

O=C(CN(Cc1ccccc1)S(=O)(=O)c1ccccc1)NC1CC1
inactive: growth inhibition [1] -4.36% | growth inhibition [2] 11.6% | viability increase [3] -1.25% | viability [4] 102% | viability [5] 96% | inhibition [6] -0.45% | RAM network inhibition [7] 0.45%

CCOC(=O)c1[nH]c2ccccc2c1NC(=O)CC(C)(C)C
inactive: growth inhibition [1] 5.14% | growth inhibition [2] -9.95% | viability increase [3] -3.69% | viability [4] 99.4% | viability [5] 96% | inhibition [6] 1.65% | RAM network inhibition [7] 1.45%

O=C(CSc1ccccn1)c1ccc2c(c1)OCO2
inactive: growth inhibition [1] -3.07% | growth inhibition [2] 9.94% | viability increase [3] -0.21% | viability [4] 99.2% | viability [5] 96.2% | inhibition [6] 0.92% | RAM network inhibition [7] 2.86%

CCCCOC(=O)CSc1nnc(N)s1
inactive: growth inhibition [1] -4.92% | growth inhibition [2] -1.45% | viability increase [3] -0.86% | viability [4] 105% | viability [5] 96.5% | inhibition [6] 0.205% | RAM network inhibition [7] 6.89%

O=C(C1CCC(CNc2c(N3CCCCC3)c(=O)c2=O)CC1)N1CCCCC1 (stereo not drawn)
inactive: growth inhibition [1] -8.65% | growth inhibition [2] -19.7% | viability increase [3] -1.79% | viability [4] 94.3% | viability [5] 93.6% | inhibition [6] 1.09% | RAM network inhibition [7] 7.26%

Cn1c(=O)c2c(nc(N3CCN(Cc4ccccc4)CC3)n2CCSc2ncccn2)n(C)c1=O
inactive: growth inhibition [1] -9.24% | growth inhibition [2] -14% | viability increase [3] -0.19% | viability [4] 100% | viability [5] 106% | inhibition [6] 1.07% | RAM network inhibition [7] 2.77%

Fc1cccc(Cl)c1CSc1nnnn1-c1ccc2c(c1)OCO2
inactive: growth inhibition [1] 3.1% | growth inhibition [2] 17.6% | viability increase [3] -5.87% | viability [4] 55.7% | viability [5] 46.4% | inhibition [6] 1.1% | RAM network inhibition [7] 10.2%

O=C(Nc1ccc(F)cc1)C1CCCN(S(=O)(=O)c2cccc3cccnc23)C1 (stereo not drawn)
inactive: growth inhibition [1] -10.2% | growth inhibition [2] -7.79% | viability increase [3] -0.85% | viability [4] 80.8% | viability [5] 80.3% | inhibition [6] 2.16% | RAM network inhibition [7] 7.62%

Cn1c(Cn2c(=O)sc3ccccc32)nnc1SCC(=O)NCc1ccc(F)cc1
inactive: growth inhibition [1] -13.5% | growth inhibition [2] -17.4% | viability increase [3] -1.09% | viability [4] 104% | viability [5] 95% | inhibition [6] 3.3% | RAM network inhibition [7] 2.63%

CCOC(=O)N1CCC(N2CC34C=CC(O3)C(C(=O)Nc3ccc(OCC)cc3)C4C2=O)CC1 (stereo not drawn)
inactive: growth inhibition [1] 0.885% | growth inhibition [2] 0.91% | viability increase [3] 2.9% | viability [4] 108% | viability [5] 112% | inhibition [6] 0.595% | RAM network inhibition [7] 3.14%

CC(=O)c1c(C)nn(C(=O)c2cccs2)c1C
inactive: growth inhibition [1] 1.07% | growth inhibition [2] 5.09% | viability increase [3] -0.49% | viability [4] 91% | viability [5] 106% | inhibition [6] 1.89% | RAM network inhibition [7] -0.62%

CC1(C)Oc2ccc3ccc(=O)oc3c2-c2cnoc21
inactive: growth inhibition [1] 0.81% | growth inhibition [2] 5.33% | viability increase [3] -0.4% | viability [4] 104% | viability [5] 96.3% | inhibition [6] 1.08% | RAM network inhibition [7] 4.79%

O=C(Nc1nccs1)c1cccc(S(=O)(=O)N2CCOCC2)c1
inactive: growth inhibition [1] -19.2% | growth inhibition [2] -11.8% | viability increase [3] -0.77% | viability [4] 92.8% | viability [5] 92.6% | inhibition [6] 1.83% | RAM network inhibition [7] 1.04%

CC1CCCCN1CCNC(=O)c1cc2c(-c3ccccc3F)nn(C)c2s1 (stereo not drawn)
inactive: growth inhibition [1] -3.09% | growth inhibition [2] 0.025% | viability increase [3] -6.73% | viability [4] 48% | viability [5] 59.6% | inhibition [6] 0.095% | RAM network inhibition [7] 5.89%

O=C(Nc1ccncc1)c1cccs1
inactive: growth inhibition [1] -6.22% | growth inhibition [2] 4.99% | viability increase [3] -2.27% | viability [4] 105% | viability [5] 95.2% | inhibition [6] 1.87% | RAM network inhibition [7] 0.93%

COCCn1c(SCC(=O)NCC2CCCO2)nc2c(c1=O)SC(C)C2 (stereo not drawn)
inactive: growth inhibition [1] -7.14% | growth inhibition [2] -0.265% | viability increase [3] -0.65% | viability [4] 110% | viability [5] 109% | inhibition [6] 1.19% | RAM network inhibition [7] 3.08%

CC1Cc2nc(SCC(=O)NCCc3ccccc3)n(C)c(=O)c2S1 (stereo not drawn)
inactive: growth inhibition [1] -11.5% | growth inhibition [2] -1.29% | viability increase [3] -2.25% | viability [4] 100% | viability [5] 104% | inhibition [6] 1.77% | RAM network inhibition [7] 2.27%

COc1ccc(C2CC(c3cccc(C)c3)n3nc(N)nc3N2)cc1 (stereo not drawn)
inactive: growth inhibition [1] 6.39% | growth inhibition [2] 9.63% | viability increase [3] -1.84% | viability [4] 105% | viability [5] 92.8% | inhibition [6] 3.25% | RAM network inhibition [7] 1.68%

Cc1ccc(-c2nn3c(C)nnc3s2)cc1NC(=O)C(C)C
inactive: growth inhibition [1] -1.65% | growth inhibition [2] 13.7% | viability increase [3] -2.89% | viability [4] 110% | viability [5] 105% | inhibition [6] 0.965% | RAM network inhibition [7] -0.58%

Cc1cc(N=CC2=C(O)CC(C)(C)CC2=O)no1
inactive: growth inhibition [1] -11.7% | growth inhibition [2] -3.7% | viability increase [3] 0.49% | viability [4] 93.2% | viability [5] 104% | inhibition [6] 1.94% | RAM network inhibition [7] 1.04%
